What was measured:
HCT-116 = assay: Antiproliferative activity against human HCT116 cells after 72 hrs by methylene blue staining; format: functional, cell-based; settings: HCT-116, 72 h
Procedure, shortened: (§1)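 Human cancer cell lines exposed to compound for 72 h. Cells then fixed and total protein quantified by methylene blue staining. IC50 taken as concentration giving 50% growth inhibition.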

MCF7 = assay: Antiproliferative activity against human MCF7 cells after 72 hrs by methylene blue staining; format: functional, cell-based; settings: MCF7, 72 h; procedure, shortened: as §1
[1] = Antiproliferative activity against human PC3M cells after 72 hrs by methylene blue staining; format: functional, cell-based; settings: PC-3M; procedure, shortened: as §1
[2] = Induction of pig brain alpha-beta-tubulin polymerization; parameters: species or system Sus scrofa
Procedure, shortened: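 Porcine brain tubulin at 10 µM. Polymerization followed by turbidity at 340 nm until a stable A340 plateau (equilibrium between soluble and polymerized tubulin). EC50 is the concentration inducing 50% of the maximum achievable polymerization. The maximum is the plateau beyond which higher compound concentration gives no further A340 increase.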

C/C(=C\c1csc(C)n1)[C@@H]1C[C@@H]2O[C@@H]2CCC[C@H](C)[C@H](O)[C@@H](C)C(=O)C(C)(C)[C@@H](O)CC(=O)O1 [EPOTHILONE A] gave an IC50 (HCT-116) of 2.8 nM, an IC50 (MCF7) of 2.9 nM and an IC50 [1] of 6.4 nM. The EC50 [2] was 4.6 µM.

For C/C(=C\c1csc(C)n1)[C@@H]1C[C@@H]2O[C@@H]2CCC[C@H](C)[C@H](O)[C@@H](C)C(=O)C(C)(C)/C=C/C(=O)O1 [3-DEOXY-2,3-DIDEHYDRO-EPO A], the IC50 (HCT-116) was 16.2 nM, the IC50 (MCF7) was 8.7 nM and the IC50 [1] was 24.8 nM. The EC50 [2] was 4.8 µM.

Work on C/C(=C\c1csc(C)n1)[C@@H]1C[C@@H]2O[C@@H]2CCC[C@H](C)[C@H](O)[C@@H](C)C(=O)C(C)(C)CCC(=O)O1 [3-DEOXY-EPO A] yielded an IC50 (HCT-116) of 84.4 nM, an IC50 (MCF7) of 58.4 nM and an IC50 [1] of 79 nM. It also gave an EC50 [2] of 5.6 µM.

— ChEMBL document CHEMBL1143168, “Conformational preferences of natural and C3-modified epothilones in aqueous solution” (J Med Chem, 2008)
